1 compound from ChEMBL document CHEMBL3046679, “Design, synthesis, and biological activities of arylmethylamine substituted chlorotriazine and methylthiotriazine compounds” (J Agric Food Chem, 2011) can be followed below.

Activity calls are given as the source filed them. The calls are words filed in the database; no cut-off is given here.

Assay [1] deals with Puccinia triticina. Briefly: Fungicidal activity against Puccinia triticina assessed as inhibition of disease development in compound treated leaf pieces at 200 ppm relative to untreated control (wheat-curative). Type of assay: functional. In short, it runs like this:
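Curative wheat leaf-piece test against Puccinia triticina. Leaf pieces inoculated with spores first, then treated with formulated compound at 200, 60 or 20 ppm. Disease scored 3–9 days after inoculation as percent inhibition versus untreated controls. Values are the mean across replicates.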

Assay [2] has as its system Puccinia triticina. Briefly: Fungicidal activity against Puccinia triticina assessed as inhibition of disease development in compound treated leaf pieces at 60 ppm relative to untreated control (wheat-preventative). The class given is functional. In short, it runs like this:
(§1)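 Preventative leaf-piece test on host tissue (tomato, vine, wheat or barley). Formulated compound applied at 200, 60 and 20 ppm before spore inoculation. Disease scored 3–9 days after inoculation, depending on the pathogen, as percent inhibition of disease development versus untreated controls. Values are the mean across replicates.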

The test system of a further assay is Arabidopsis thaliana. Briefly: Herbicidal activity against Arabidopsis thaliana assessed as growth inhibition at 10 ppm by 96-well plate test. Type of assay: functional. Particulars: read-out: GI. In short, it runs like this: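 96-well plate herbicide screen: Arabidopsis thaliana at 10 ppm and Poa annua at 32 ppm, two replicates. Plates incubated seven days in a controlled-environment cabinet. Each replicate scored 0 (no visible effect) or 99 (herbicidal effect); values are the mean of the two. Atrazine used as reference.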

The test system of assay [3] is Stellaria media. Briefly: Herbicidal activity against Stellaria media assessed as growth inhibition at 1 kg/ha postemergence treatment by glasshouse test. Particulars: post-emergence, read-out: GI. Type of assay: functional. In short, it runs like this:
(§2)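 Glasshouse screen with pre- or postemergence application at 1.0 kg/ha. Result given as percent inhibition of plant growth; norflurazon and glyphosate used as controls.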

The test system of a further assay is Plasmopara viticola. Briefly: Fungicidal activity against Plasmopara viticola assessed as inhibition of disease development in compound treated leaf pieces at 200 ppm relative to untreated control (grapevine-preventative). Type of assay: functional. In short, it runs like this: as §1
Another assay concerns Digitaria sanguinalis. Briefly: Herbicidal activity against Digitaria sanguinalis (hairy crabgrass) assessed as growth inhibition at 1 kg/ha preemergence treatment by glasshouse test. The following applies: pre-emergence, read-out: GI. The class given is functional. In short, it runs like this: as §2
The subject of a further assay is Zymoseptoria tritici. Briefly: Fungicidal activity against Zymoseptoria tritici assessed as inhibition of mycelia growth at 100 ppm. Type of assay: functional, organism-based.
A further assay relates to Aphididae. Put plainly: Insecticidal activity against Aphididae (aphids) assessed as mortality at 1000 ppm by leaf-disk assay. Type of assay: functional, organism-based. In short, it runs like this:
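Leaf-disk assay at 1000 ppm, three replicates. Plates kept 5–9 days in controlled-environment cabinets. Mortality judged against untreated wells: 99 for significant mortality, 0 otherwise. Values are the mean of three; thiamethoxam and indoxacarb used as positive controls.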

In a further assay the test system is Echinochloa crus-galli. Briefly: Herbicidal activity against Echinochloa crus-galli (barnyard grass) at 1.5 kg/ha preemergence treatment measured after 10 days by glasshouse test. The class given is functional. The following applies: pre-emergence, 240 h. In short, it runs like this:
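Glasshouse pre/postemergence test, each treatment in triplicate. Above-ground fresh weight measured 10 days after treatment. Result expressed as percent inhibition versus control, from 0 (no control) to 100 (complete control); glyphosate used as positive control.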

Assay [4] has as its system Lolium perenne. Briefly: Herbicidal activity against Lolium perenne (perennial ryegrass) assessed as growth inhibition at 1 kg/ha preemergence treatment by glasshouse test. Type of assay: functional. Particulars: pre-emergence, read-out: GI. In short, it runs like this:
as §2

The test system of assay [5] is Parastagonospora nodorum. Briefly: Fungicidal activity against Phaeosphaeria nodorum assessed as inhibition of disease development in compound treated leaf pieces at 60 ppm relative to untreated control (wheat preventative). The class given is functional. In short, it runs like this: as §1
The subject of assay [6] is Parastagonospora nodorum. Briefly: Fungicidal activity against Phaeosphaeria nodorum assessed as inhibition of disease development in compound treated leaf pieces at 20 ppm relative to untreated control (wheat preventative). Type of assay: functional. In short, it runs like this: as §1
Assay [7] relates to Stellaria media. Put plainly: Herbicidal activity against Stellaria media assessed as growth inhibition at 1 kg/ha preemergence treatment by glasshouse test. Type of assay: functional. Particulars: pre-emergence, read-out: GI. In short, it runs like this: as §2
The test system of assay [8] is Lolium perenne. Put plainly: Herbicidal activity against Lolium perenne (perennial ryegrass) assessed as growth inhibition at 1 kg/ha postemergence treatment by glasshouse test. The class given is functional. The following applies: post-emergence, read-out: GI. In short, it runs like this:
as §2

For orientation: inhibition means the drop in the measured response relative to a control, in per cent. For the compound `CC(C)Nc1nc(Cl)nc(NCc2ccc(F)cc2)n1`, the results for the inhibition at 200 ppm in the assay with Puccinia triticina [1] and with Plasmopara viticola were 100% and 50%, respectively. Moreover, the inhibition at 60 ppm in the assay on Puccinia triticina [2] and in the assay with Parastagonospora nodorum [5] was 20% throughout. The inhibition of growth at 10 ppm in the assay with Arabidopsis thaliana came to 99%. For the same compound, the inhibition of growth at 1000 g/ha in the assay on Stellaria media [3] is 90%; in the assay on Digitaria sanguinalis it was 70%; in the assay with Lolium perenne [4] it was 30%; in the assay on Stellaria media [7], 90%; in the assay on Lolium perenne [8] it was 50%. The inhibition result in the assay on Zymoseptoria tritici is “Active”. The mortality result in the assay with Aphididae is “inactive”. In the assay with Echinochloa crus-galli, this compound came in with an inhibition at 1500 g/ha of 2.1%. The inhibition at 20 ppm with Parastagonospora nodorum [6] is 0%.
